Data taken from ChEMBL document CHEMBL4138314, “Synthesis and Evaluation of N-Phenyl-3-sulfamoyl-benzamide Derivatives as Capsid Assembly Modulators Inhibiting Hepatitis B Virus (HBV)” (J Med Chem, 2018).
Calls of active or inactive are those of the source. The rule behind the calls is not given here.

Legend:
[1] = Clearance in C57BL/6 mouse at 2.5 mg/kg, iv by LC-MS/MS analysis; format: ADME, organism-based; conditions: in vivo
Outline: (§1)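 Single-dose PK in C57BL/6 mice after intravenous or oral dosing, with oral doses of 10 and 50 mg/kg; plasma clearance and volume of distribution taken from the i.v. arm.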

[2] = Inhibition of calcium channel (unknown origin); set-up: species or system Homo sapiens
[3] = Unbound fraction in mouse plasma; format: ADME, cell-free
[4] = AUC (0 to infinity) in humanized mouse at 200 mg/kg, sc measured on day 1 post dose by LC-MS/MS analysis; format: ADME, organism-based; set-up: dose 200 mg/kg, route subcutaneous, time infinity; conditions: in vivo
[5] = AUC (0 to last) in C57BL/6 mouse at 10 mg/kg, po by LC-MS/MS analysis; format: ADME, organism-based; set-up: dose 10 mg/kg, time 0 - last, route oral; conditions: in vivo; outline: as §1
[6] = AUC (0 to last) in C57BL/6 mouse at 50 mg/kg, po by LC-MS/MS analysis; format: ADME, organism-based; set-up: dose 50 mg/kg, route oral, time 0 - last; conditions: in vivo; outline: as §1
[7] = Drug uptake in C57BL/6 mouse liver at 50 mg/kg, sc after 24 hrs by LC-MS/MS analysis; format: ADME, organism-based; conditions: read-out: Drug uptake
Outline: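 C57BL/6 mice dosed subcutaneously once at 50 mg/kg, given to bypass first-pass metabolism; compound measured in plasma (ng/mL) and liver (ng/g) 24 h after dosing.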

Cytochrome P450 3A4 = Cytochrome P450 3A4 (Homo sapiens, UniProt P08684); assay: Inhibition of CYP3A4 (unknown origin); format: ADME
Sequence of Cytochrome P450 3A4 (P08684 whole entry): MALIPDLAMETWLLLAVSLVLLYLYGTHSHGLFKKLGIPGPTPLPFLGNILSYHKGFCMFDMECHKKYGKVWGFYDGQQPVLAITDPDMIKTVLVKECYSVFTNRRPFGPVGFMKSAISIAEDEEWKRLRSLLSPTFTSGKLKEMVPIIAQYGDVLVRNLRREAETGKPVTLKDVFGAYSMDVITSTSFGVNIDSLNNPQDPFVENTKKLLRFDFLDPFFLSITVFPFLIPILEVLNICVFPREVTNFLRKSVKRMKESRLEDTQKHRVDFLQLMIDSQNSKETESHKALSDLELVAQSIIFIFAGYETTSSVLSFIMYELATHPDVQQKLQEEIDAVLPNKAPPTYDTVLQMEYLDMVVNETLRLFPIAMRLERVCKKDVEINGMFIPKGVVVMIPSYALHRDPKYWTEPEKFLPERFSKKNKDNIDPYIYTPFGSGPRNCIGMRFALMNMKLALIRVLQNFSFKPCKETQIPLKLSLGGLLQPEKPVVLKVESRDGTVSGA

[8] = Tmax in C57BL/6 mouse at 50 mg/kg, po by LC-MS/MS analysis; format: ADME, organism-based; conditions: in vivo
Outline: (§2)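 Single-dose PK in C57BL/6 mice given compound intravenously and orally, with oral doses of 10 and 50 mg/kg. Plasma clearance, volume of distribution and oral bioavailability were derived from the plasma profiles.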

[9] = molecular target: 5-hydroxytryptamine receptor 2B (Homo sapiens, UniProt P41595); assay: Antagonist activity at 5-HT2B (unknown origin); format: functional
Sequence of 5-hydroxytryptamine receptor 2B (P41595 whole entry): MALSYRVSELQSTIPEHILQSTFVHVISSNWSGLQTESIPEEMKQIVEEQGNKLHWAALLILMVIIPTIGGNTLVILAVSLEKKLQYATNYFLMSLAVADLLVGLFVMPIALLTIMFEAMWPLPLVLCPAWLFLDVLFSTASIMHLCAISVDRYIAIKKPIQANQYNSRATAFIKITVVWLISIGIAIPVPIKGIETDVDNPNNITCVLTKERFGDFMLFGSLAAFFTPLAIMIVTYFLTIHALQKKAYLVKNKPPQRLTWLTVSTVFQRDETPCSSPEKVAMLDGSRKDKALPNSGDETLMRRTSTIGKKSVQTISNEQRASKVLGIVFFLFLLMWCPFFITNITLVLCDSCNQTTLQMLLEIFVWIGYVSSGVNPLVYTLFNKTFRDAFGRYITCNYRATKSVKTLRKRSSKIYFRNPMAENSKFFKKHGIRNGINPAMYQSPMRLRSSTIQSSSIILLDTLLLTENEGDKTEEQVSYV
Outline: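 Receptor/ion channel/transporter panel of 80 targets screened at 10 µM, giving percent effect at 5-HT2B; follow-up 5-HT2B functional testing in agonist and antagonist modes, with antagonist IC50 determined.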

HBV genotype D [10] = assay: Antiviral activity against HBV genotype D infected in chimeric mouse with humanized liver assessed as log reduction in viral DNA level in serum at 200 mg/kg, sc qd for 28 days by RT-PCR method; format: functional, hepatitis B virus genotype D
Outline: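 HBV genotype D-infected chimeric mice with humanized liver (human hepatocyte replacement index ≥70%, judged by serum human albumin). Dosing was once daily for 28 days: test article 200 mg/kg s.c., entecavir 0.03 mg/kg oral as positive control, and oral saline as negative control. The read-out was serum HBV DNA (copies/mL), given as mean log change from baseline at day 29.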

[11] = molecular target: Voltage-gated inwardly rectifying potassium channel KCNH2 (Homo sapiens, UniProt Q12809); assay: Inhibition of human ERG
Sequence of Voltage-gated inwardly rectifying potassium channel KCNH2 (Q12809 whole entry): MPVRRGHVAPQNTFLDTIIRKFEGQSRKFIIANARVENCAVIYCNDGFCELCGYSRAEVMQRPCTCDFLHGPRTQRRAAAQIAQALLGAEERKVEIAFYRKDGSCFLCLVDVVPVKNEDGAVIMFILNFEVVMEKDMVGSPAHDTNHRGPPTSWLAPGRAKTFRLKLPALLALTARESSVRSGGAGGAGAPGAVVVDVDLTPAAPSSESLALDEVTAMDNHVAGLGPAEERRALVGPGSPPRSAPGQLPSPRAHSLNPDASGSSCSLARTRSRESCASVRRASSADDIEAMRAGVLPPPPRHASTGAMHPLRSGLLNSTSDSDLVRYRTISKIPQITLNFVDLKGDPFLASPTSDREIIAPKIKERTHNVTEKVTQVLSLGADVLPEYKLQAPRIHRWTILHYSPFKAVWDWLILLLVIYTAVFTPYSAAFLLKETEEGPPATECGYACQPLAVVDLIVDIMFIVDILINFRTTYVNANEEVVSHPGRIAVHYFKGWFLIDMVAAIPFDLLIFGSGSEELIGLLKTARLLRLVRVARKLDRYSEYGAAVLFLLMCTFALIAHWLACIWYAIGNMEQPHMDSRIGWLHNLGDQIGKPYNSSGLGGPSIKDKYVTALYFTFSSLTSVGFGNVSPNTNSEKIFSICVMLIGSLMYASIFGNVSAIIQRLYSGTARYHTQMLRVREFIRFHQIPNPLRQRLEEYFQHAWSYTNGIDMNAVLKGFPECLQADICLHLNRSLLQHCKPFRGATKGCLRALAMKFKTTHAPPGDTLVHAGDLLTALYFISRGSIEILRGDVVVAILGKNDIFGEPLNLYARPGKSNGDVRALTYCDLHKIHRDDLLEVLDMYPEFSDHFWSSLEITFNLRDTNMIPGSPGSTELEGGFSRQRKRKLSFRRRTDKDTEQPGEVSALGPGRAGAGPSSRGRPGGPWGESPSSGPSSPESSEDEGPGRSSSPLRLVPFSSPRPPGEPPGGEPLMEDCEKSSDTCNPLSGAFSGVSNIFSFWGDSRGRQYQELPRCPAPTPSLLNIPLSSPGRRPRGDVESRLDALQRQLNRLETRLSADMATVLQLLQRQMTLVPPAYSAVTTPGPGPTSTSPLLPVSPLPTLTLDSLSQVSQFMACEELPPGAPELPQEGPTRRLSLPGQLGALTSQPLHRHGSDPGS

[12] = AUC (0 to infinity) in humanized mouse at 50 mg/kg, sc for 8 days measured on day 8 post last dose by LC-MS/MS analysis; format: ADME, organism-based; set-up: dose 50 mg/kg, time infinity, route subcutaneous; conditions: in vivo
[13] = Inhibition of sodium channel (unknown origin); set-up: species or system Homo sapiens
hERG = hERG (Homo sapiens, UniProt Q12809); assay: Inhibition of human ERG at 3 uM by automated patch clamp assay (reference value: 14%)
Sequence of hERG (Q12809 whole entry): as above

[14] = Drug metabolism in mouse liver microsomes at 1 uM after 15 mins by LC-MS/MS analysis; format: ADME, microsome; conditions: read-out: Drug metabolism
Outline: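 Compound incubated 15 min with human or mouse liver microsomes; stability expressed as percent turnover (metabolised) at 15 min.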

[15] = AUC (0 to last) in C57BL/6 mouse at 2.5 mg/kg, iv by LC-MS/MS analysis; format: ADME, organism-based; set-up: dose 2.5 mg/kg, route intravenous, time 0 - last; conditions: in vivo
[16] = Half life in C57BL/6 mouse at 50 mg/kg, sc by LC-MS/MS analysis; format: ADME, organism-based; conditions: in vivo
[17] = Volume of distribution at steady state in C57BL/6 mouse at 2.5 mg/kg, iv by LC-MS/MS analysis; format: ADME, organism-based; conditions: in vivo, read-out: Vdss
HBV genotype D [18] = assay: Antiviral activity against HBV genotype D infected in primary human hepatocytes assessed as inhibition of viral DNA level by qPCR analysis; format: functional, organism-based; conditions: Hepatitis B virus
Outline: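 Primary human hepatocytes isolated from naive chimeric mice with humanized liver and infected with HBV genotype D; HBV DNA in culture supernatant quantified by qPCR to derive EC50.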

[19] = Bioavailability in C57BL/6 mouse at 50 mg/kg, sc by LC-MS/MS analysis; format: ADME, organism-based; conditions: in vivo
Salmonella typhimurium = assay: Genotoxicity in Salmonella typhimurium by Ames test; format: toxicity, organism-based; conditions: salmonella enterica subsp. enterica serovar typhimurium
HepG2 = assay: Cytotoxicity against human HepG2 cells after 4 to 6 days by resazurin assay; format: cell-based; conditions: hepg2
[20] = Oral bioavailability in C57BL/6 mouse at 10 mg/kg by LC-MS/MS analysis; format: ADME, organism-based; conditions: in vivo; outline: as §2
[21] = Drug uptake in humanized mouse liver at 200 mg/kg, sc after 24 hrs by LC-MS/MS analysis; format: ADME, organism-based; conditions: read-out: Drug uptake
Outline: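 Uninfected humanized mice given 50 or 200 mg/kg subcutaneously once daily as a methocel suspension for 8 days; liver concentration measured 24 h after dosing.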

Mus musculus = assay: Hepatotoxicity in chimeric mouse with humanized liver infected with HBV genotype D assessed as decrease in human albumin level in mouse serum at 200 mg/kg, sc qd for 28 days; format: toxicity, organism-based; conditions: in vivo, 672 h
Outline: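 Cytotoxicity to human hepatocytes was judged in HBV genotype D-infected chimeric mice (≥70% human hepatocyte replacement) by tracking serum human albumin over time. Dosing was once daily for 28 days at 200 mg/kg s.c., with oral saline and oral entecavir 0.03 mg/kg as controls.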

[22] = Tmax in humanized mouse at 50 mg/kg, sc measured on day 1 post dose by LC-MS/MS analysis; format: ADME, organism-based; conditions: in vivo
[23] = Half life in humanized mouse at 200 mg/kg, sc measured on day 1 post dose by LC-MS/MS analysis; format: ADME, organism-based; conditions: in vivo
[24] = Half life in C57BL/6 mouse at 50 mg/kg, po by LC-MS/MS analysis; format: ADME, organism-based; conditions: in vivo; outline: as §1
[25] = molecular target: Core antigen (Hepatitis B virus) (UniProt Q03732); assay: Induction of HBV Maleimidyl BoDIPY-FL-labeled capsid Cp*150 mutant aggregation incubated for 30 mins measured every 10 secs for 30 mins by fluorescence quenching assay
Sequence of Core antigen (Hepatitis B virus) (Q03732 as listed by the source): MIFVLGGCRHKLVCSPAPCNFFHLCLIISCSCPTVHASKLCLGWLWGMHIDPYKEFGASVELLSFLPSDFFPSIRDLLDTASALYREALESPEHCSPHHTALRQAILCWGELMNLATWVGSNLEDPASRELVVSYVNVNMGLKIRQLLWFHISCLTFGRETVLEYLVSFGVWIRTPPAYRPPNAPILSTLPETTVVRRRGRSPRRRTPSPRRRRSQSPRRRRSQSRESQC

[26] = Cmax in humanized mouse at 50 mg/kg, sc for 8 days measured on day 8 post last dose by LC-MS/MS analysis; format: ADME, organism-based; set-up: dose 50 mg/kg, route subcutaneous; conditions: in vivo
HBV genotype D [27] = assay: Antiviral activity against HBV genotype D infected in chimeric mouse with humanized liver assessed as reduction in HBsAg level at 200 mg/kg, sc qd for 28 days; format: functional, organism-based; conditions: hepatitis B virus genotype D
Outline: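 HBV genotype D-infected humanized-liver chimeric mice (≥70% human hepatocyte replacement) were dosed once daily for 28 days at 200 mg/kg s.c., with oral saline and oral entecavir 0.03 mg/kg as controls. Serum HBeAg and HBsAg were followed over the study.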

[28] = AUC (0 to 24 hrs) in humanized mouse at 50 mg/kg, sc for 8 days measured on day 8 post last dose by LC-MS/MS analysis; format: ADME, organism-based; set-up: time < 24 hr, dose 50 mg/kg, route subcutaneous; conditions: in vivo
[29] = Drug metabolism in human primary hepatocytes assessed as cleavage of N-phenylamide; format: ADME, cell-based, Hepatocyte
Outline: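 Compound incubated with primary hepatocytes and checked for cleavage of the N-phenylamide bond.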

Cc1cc(NC(=O)c2cccc(S(=O)(=O)N[C@H]3CCOC3)c2)ccc1F
clearance [1]: 34 mL/min/kg | IC50 [2]: > 10 µM | fraction unbound [3]: 0.126 | AUC(0-inf) [4]: 12700 ng·h/mL | AUC(0-t) [5]: 1990 ng·h/mL | AUC(0-t) [6]: 16400 ng·h/mL | concentration at 24 h [7]: 1300 ng/g | IC50 (Cytochrome P450 3A4): > 10 µM | Tmax [8]: 0.7 h | IC50 [9]: 4 to 5.6 µM | log(activity) (HBV genotype D [10]): 2.77 | IC50 [11]: > 10 µM | AUC(0-inf) [12]: 20700 ng·h/mL | IC50 [13]: > 10 µM | inhibition at 3 µM (hERG): 31% | metabolised at 0.25 h, 1 µM [14]: 51% | AUC(0-t) [15]: 1240 ng·h/mL | half-life [16]: 5.3 h | Vd [17]: 1.3 L/kg | EC50 (HBV genotype D [18]): 0.2 µM | bioavailability [19]: 68% | Activity (Salmonella typhimurium): Non-Toxic | EC20 (HepG2): 10 to 30 µM | bioavailability [20]: 40% | concentration at 24 h [21]: 4880 ng/g | Activity (Mus musculus): Non-Toxic | Tmax [22]: 1 h | half-life [23]: 5.6 h | half-life [24]: 2.4 h | Activity [25]: Active | Cmax [26]: 4380 ng/mL | Activity (HBV genotype D [27]): inactive | AUC at 24 h [28]: 19200 ng·h/mL | Drug metabolism [29]: Metabolite_Notdetected
